# Results from PubChem BioAssay AID493180 (Broad Institute, 2011).
# “And” between values parts separate entries of the source, which are not always exact repeats. Identical values can stand only once. The source made the active and inactive calls.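 How the source made its calls: active means fitted curve reaching 40% activation at or below the top valid tested dose; inactive means the rest, or activity counter to the expected direction.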
# Tested on: not listed separately
# Assay: HIF pathway activators in reporter cells, dose response, cell-based, U2OS HRE-luciferase, luminescence, dry powder, set 3 (AID 493180)
# Settings: U2OS HRE-luciferase reporter, luminescence, HIF pathway activation; at 38 µM (top of the series)
# In short: (§1)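 material = U2OS 3xHRE-luciferase reporter cells | compound = 8-point series in 3-fold steps, 7.5 mM top stock | detection = Steady-Glo luminescence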
row,SMILES,activation
1,O=C(c1cc(-c2ccccc2)on1)N1CCC(N2CCCC2)CC1,0.044% (inactive)
2,CC1CN(Cc2ccc(O)c3ncccc23)CC(C)O1 (stereo not drawn),2.27% (inactive)
3,O=C(Nc1cnc2ccccc2c1)c1cc(-c2ccccc2)on1,0.049% (inactive)
4,Oc1ccc(CN2CCc3ccccc3C2)c2cccnc12,1.34% (inactive)
5,Oc1ccc(CN2CCC(Cc3ccccc3)CC2)c2cccnc12,22.2% (inactive)
6,N#CC1(c2ccccc2)CCN(Cc2ccc(O)c3ncccc23)CC1,6.8% (inactive)
7,O=C(Nc1ncc(-c2ccccc2)o1)c1cc(-c2ccccc2)on1,-0.837% (inactive)
8,CN1CCN(C(=O)c2cc(-c3ccccc3)on2)CC1,-0.645% (inactive)
9,Cn1c(NC(=O)c2cc(-c3ccccc3)on2)nc2ccccc21,0.384% (inactive)
10,Cc1ccc(NC(=O)c2cc(-c3ccccc3)on2)cn1,1.37% (inactive)
11,O=C(Nc1nnc(-c2ccccc2)s1)c1cc(-c2ccccc2)on1,0.329% (inactive)
12,O=C(Nc1ncc2ccccc2n1)c1cc(-c2ccccc2)on1,2.48% (inactive)
13,O=C(NCC1CCCCC1)c1cc(-c2ccccc2)on1,3.45% (inactive)
14,Oc1ccc(CNC2CCc3ccccc32)c2cccnc12 (stereo not drawn),11.5% (inactive)
15,Cc1ccc(CNC(=O)c2cc(-c3ccccc3)on2)cc1,-0.867% (inactive)
16,Cc1cccc(NC(=O)c2cc(-c3ccccc3)on2)n1,1.4% (inactive)
17,O=C(NCc1ccccc1)c1cc(-c2ccccc2)on1,0.892% (inactive)
18,O=C(c1cc(-c2ccccc2)on1)N1CCN(c2ccncc2)CC1,-1.02% (inactive)
19,CN(C)CCNC(=O)c1cc(-c2ccccc2)on1,1.68% (inactive)
20,Cc1ccccc1CNC(=O)c1cc(-c2ccccc2)on1,1.28% (inactive)
21,Cc1cccc(CNC(=O)c2cc(-c3ccccc3)on2)c1,-1.13% (inactive)
22,Cn1c(-c2ccccc2)cnc1NC(=O)c1cc(-c2ccccc2)on1,0.636% (inactive)
23,CC(C)(C)CCNC(=O)c1cc(-c2ccccc2)on1,19.3% (inactive)
24,O=C(NC1CCc2ccccc2C1)c1cc(-c2ccccc2)on1 (stereo not drawn),-0.627% (inactive)
25,O=C(NC1Cc2ccccc2C1)c1cc(-c2ccccc2)on1,2.88% (inactive)

# Tested on: U2OS HRE-luciferase reporter, luminescence, HIF pathway activation
# Assay: as above
# Settings: not given
# In short: as §1
row,SMILES,AC40
1,Oc1ccc(CNC2Cc3ccccc3C2)c2cccnc12,> 38 µM (inactive)
2,O=C(NCCCn1ccnc1)c1cc(-c2ccccc2)on1,28.9 µM
3,c1ccc(-c2ccc(CNc3nc(-c4ccccn4)nnc3-c3ccccc3)cc2)cc1,1.09 µM
4,C[C@@H](Nc1nc(-c2ccccn2)nnc1-c1ccccc1)C1CCCCC1,5.21 µM
5,O=C(NCCN1CCOCC1)c1cc(-c2ccccc2)on1,> 38 µM (inactive)
6,O=C(c1cc(-c2ccccc2)on1)N1CCC(N2CCOCC2)CC1,> 4.6 µM (inactive)
7,Clc1cccc(CNc2nc(-c3ccccn3)nnc2-c2ccccc2)c1,2.21 µM
8,O=C(NCCCN1CCOCC1)c1cc(-c2ccccc2)on1,> 38 µM (inactive)
9,c1ccc(CCNc2nc(-c3ccccn3)nnc2-c2ccccc2)cc1,2.69 µM
10,c1ccc(CNc2nc(-c3ccccn3)nnc2-c2ccccc2)cc1,5.63 µM
11,c1ccc(-c2nnc(-c3ccccn3)nc2N2CCC(c3ccccc3)C2)cc1 (stereo not drawn),2.54 µM
12,Oc1ccc(CN2CCC3CCCCC3C2)c2cccnc12 (stereo not drawn),34.8 µM
13,CC(C)(C)CCNc1nc(-c2ccccn2)nnc1-c1ccccc1,3.2 µM and 1.8 µM
14,OCCCNc1nc(-c2ccccn2)nnc1-c1ccccc1,22.2 µM
15,O=C(NCC1CC1)c1cc(-c2ccccc2)on1,31 µM
16,CCCCNC(=O)c1cc(-c2ccccc2)on1,> 38 µM (inactive)
17,c1ccc(-c2cccc(CNc3nc(-c4ccccn4)nnc3-c3ccccc3)c2)cc1,1 µM
18,c1ccc(-c2csc(Nc3nc(-c4ccccn4)nnc3-c3ccccc3)n2)cc1,1.39 µM
19,Oc1ccc(CN2CCc3ccccc3C2)c2cccnc12,14.1 µM
20,c1ccc(-c2nnc(-c3ccccn3)nc2NCc2ccccn2)cc1,22 µM
21,Cn1c(-c2ccccc2)cnc1Nc1nc(-c2ccccn2)nnc1-c1ccccc1,5.83 µM

row,SMILES,AC40
1,Cc1ccc(Nc2nc(-c3ccccn3)nnc2-c2ccccc2)cn1,13.6 µM
2,C[C@H](Nc1nc(-c2ccccn2)nnc1-c1ccccc1)C1CCCCC1,2.59 µM
3,c1ccc(-c2nnc(-c3ccccn3)nc2NCCc2ccccn2)cc1,12.5 µM
4,c1ccc(-c2nnc(-c3ccccn3)nc2NCCN2CCOCC2)cc1,15.3 µM
5,CN1CCN(c2nc(-c3ccccn3)nnc2-c2ccccc2)CC1,21.7 µM
6,O=C(NCCCO)c1cc(-c2ccccc2)on1,> 38 µM (inactive)
7,c1ccc(-c2nnc(-c3ccccn3)nc2NCc2cccnc2)cc1,16.3 µM
8,c1ccc(-c2nnc(-c3ccccn3)nc2NCC2CCCCC2)cc1,3.5 µM
9,O=C(Nc1cn2ccccc2n1)c1cc(-c2ccccc2)on1,> 4.6 µM (inactive)
10,Cc1cccc(CNc2nc(-c3ccccn3)nnc2-c2ccccc2)c1,4.5 µM
11,CC(Nc1nc(-c2ccccn2)nnc1-c1ccccc1)c1ccccc1 (stereo not drawn),1.94 µM
12,c1ccc(-c2nnc(-c3ccccn3)nc2NCC2CC2)cc1,7.63 µM
13,OCC1CCN(Cc2ccc(O)c3ncccc23)CC1,> 4.6 µM (inactive)
14,Cc1cccc(Nc2nc(-c3ccccn3)nnc2-c2ccccc2)n1,14.2 µM
15,c1ccc(-c2nnc(-c3ccccn3)nc2NCC2CCOCC2)cc1,22.8 µM
16,O=C(Nc1nc2ccccc2s1)c1cc(-c2ccccc2)on1,> 1.5 µM (inactive)
17,c1ccc(-c2nnc(-c3ccccn3)nc2Nc2cnc3ccccc3n2)cc1,7.45 µM
18,c1ccc(-c2nnc(-c3ccccn3)nc2N2CCC(N3CCOCC3)CC2)cc1,7.47 µM
19,c1ccc(-c2cnc(Nc3nc(-c4ccccn4)nnc3-c3ccccc3)s2)cc1,> 4.6 µM (inactive)
20,Cc1ccc(CNc2nc(-c3ccccn3)nnc2-c2ccccc2)cc1C,2.12 µM
21,OCC1CCN(c2nc(-c3ccccn3)nnc2-c2ccccc2)CC1,21.1 µM

row,SMILES,AC40
1,c1ccc(-c2nnc(-c3ccccn3)nc2N2CCN(c3ccncc3)CC2)cc1,4.63 µM
2,c1ccc(-c2nnc(Nc3nc(-c4ccccn4)nnc3-c3ccccc3)s2)cc1,25.3 µM
3,O=C(Nc1nc(-c2ccccc2)cs1)c1cc(-c2ccccc2)on1,> 4.6 µM (inactive)
4,COc1cccc(CNc2nc(-c3ccccn3)nnc2-c2ccccc2)c1,2.83 µM
5,O=C(c1cc(-c2ccccc2)on1)N1CCc2cccnc21,> 4.6 µM (inactive)
6,COc1ccc(CNc2nc(-c3ccccn3)nnc2-c2ccccc2)cc1,3.7 µM
7,C[C@@H](Nc1nc(-c2ccccn2)nnc1-c1ccccc1)c1ccccc1,5.22 µM
8,O=C(NCCN1CCCCC1)c1cc(-c2ccccc2)on1,2.5 µM
9,Cc1ccccc1CNc1nc(-c2ccccn2)nnc1-c1ccccc1,5.58 µM
10,CC(C)(C)c1ccc(CNc2nc(-c3ccccn3)nnc2-c2ccccc2)cc1,2.15 µM
11,C=CCNc1nc(-c2ccccn2)nnc1-c1ccccc1,7.74 µM
12,CN(C)c1nc(-c2ccccn2)nnc1-c1ccccc1,12.9 µM
13,c1ccc(-c2nnc(-c3ccccn3)nc2N2CCC(C3CCCCC3)C2)cc1 (stereo not drawn),1.5 µM
14,c1ccc(-c2nnc(-c3ccccn3)nc2Nc2nc3ccccc3s2)cc1,5.89 µM
15,Cc1ccc(CNc2nc(-c3ccccn3)nnc2-c2ccccc2)cc1,3.58 µM
16,COc1ccccc1N1CCN(Cc2ccc(O)c3ncccc23)CC1,> 38 µM (inactive)
17,c1ccc(-c2nnc(-c3ccccn3)nc2NCCCN2CCOCC2)cc1,7.33 µM
18,O=C(NCCCCO)c1cc(-c2ccccc2)on1,12 µM
19,O=C(c1cc(-c2ccccc2)on1)N1CCC(CO)CC1,> 4.6 µM (inactive)
20,CC(C)(C)OC(=O)N1CCN(Cc2ccc(O)c3ncccc23)CC1,> 4.6 µM (inactive)
21,O=C(Nc1ccc2ccccc2n1)c1cc(-c2ccccc2)on1,> 4.6 µM (inactive)
